Test results from ChEMBL document CHEMBL1123325, “Isomer-dependent cytostatic activity of bis(1-aziridinyl)cyclophosphazenes” (1986).

Tests used:
Type in all cases: functional
L1210 [1] = test: In vitro inhibition dose (cytostatic activity) in L1210 mouse leukemia cells
L5178Y = test: In vitro lowest active dose (LAD) in L5178Y mouse lymphoma cells
L1210 [2] = test: Tested in vivo for 50% lethal dose in L1210 mouse leukemia cells
Mus musculus [3] = test: Compound was tested for percent median survival time of drug-treated mice over that of untreated control mice at dose of 175 mg/kg
Procedure, shortened: (§1)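 10^5 L1210 leukemia cells from in vitro suspension culture were injected into male (BALB/c × DBA/2)F1 (CDF1) mice as intraperitoneal leukemia. Dosing began 24 h later, with 5 mice per dose and 10 untreated controls. Survival times were recorded. The value is the median survival time of treated mice as a percent of untreated controls (T/C%), with 60-day long-term survivors noted.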

Mus musculus [4] = test: Tested for percent median survival time of drug-treated mice over that of untreated control mice at dose of 200 mg/kg; procedure, shortened: as §1
Mus musculus [5] = test: Compound was tested for percent median survival time of drug-treated mice over that of untreated control mice at dose of 20 mg/kg; procedure, shortened: as §1
Mus musculus [6] = test: Tested for percent median survival time of drug-treated mice over that of untreated control mice at dose of 40 mg/kg; procedure, shortened: as §1
Mus musculus [7] = test: Compound was tested for percent median survival time of drug-treated mice over that of untreated control mice at dose of 900 mg/kg; procedure, shortened: as §1
Mus musculus [8] = test: Compound was tested for percent median survival time of drug-treated mice over that of untreated control mice at dose of 600 mg/kg; procedure, shortened: as §1
Mus musculus [9] = test: Compound was tested for percent median survival time of drug-treated mice over that of untreated control mice at dose of 160 mg/kg; procedure, shortened: as §1
Mus musculus [10] = test: Compound was tested for percent median survival time of drug-treated mice over that of untreated control mice at dose of 180 mg/kg; procedure, shortened: as §1
Mus musculus [11] = test: Compound was tested for percent median survival time of drug-treated mice over that of untreated control mice at dose of 100 mg/kg; procedure, shortened: as §1
Mus musculus [12] = test: Compound was tested for percent median survival time of drug-treated mice over that of untreated control mice at dose of 70 mg/kg; procedure, shortened: as §1
Mus musculus [13] = test: Compound was tested for percent median survival time of drug-treated mice over that of untreated control mice at dose of 140 mg/kg; procedure, shortened: as §1
Mus musculus [14] = test: Compound was tested for percent median survival time of drug-treated mice over that of untreated control mice at dose of 150 mg/kg; procedure, shortened: as §1
Mus musculus [15] = test: Compound was tested for percent median survival time of drug-treated mice over that of untreated control mice at dose of 80 mg/kg; procedure, shortened: as §1
Mus musculus [16] = test: Compound was tested for percent median survival time of drug-treated mice over that of untreated control mice at dose of 60 mg/kg; procedure, shortened: as §1
Mus musculus [17] = test: Compound was tested for percent median survival time of drug-treated mice over that of untreated control mice at dose of 120 mg/kg; procedure, shortened: as §1
Mus musculus [18] = test: Compound was tested for percent median survival time of drug-treated mice over that of untreated control mice at dose of 35 mg/kg; procedure, shortened: as §1
Mus musculus [19] = test: Compound was tested for percent median survival time of drug-treated mice over that of untreated control mice at dose of 90 mg/kg; procedure, shortened: as §1
Mus musculus [20] = test: Compound was tested for percent median survival time of drug-treated mice over that of untreated control mice at dose of 110 mg/kg; procedure, shortened: as §1
Mus musculus [21] = test: Compound was tested for percent median survival time of drug-treated mice over that of untreated control mice at dose of 300 mg/kg; procedure, shortened: as §1
Mus musculus [22] = test: Compound was tested for percent median survival time of drug-treated mice over that of untreated control mice at dose of 350 mg/kg; procedure, shortened: as §1
Mus musculus [23] = test: Compound was tested for percent median survival time of drug-treated mice over that of untreated control mice at dose of 30 mg/kg; procedure, shortened: as §1
Mus musculus [24] = test: Compound was tested for percent median survival time of drug-treated mice over that of untreated control mice at dose of 50 mg/kg; procedure, shortened: as §1
Mus musculus [25] = test: Compound was tested for percent median survival time of drug-treated mice over that of untreated control mice at dose of 800 mg/kg; procedure, shortened: as §1
Mus musculus [26] = test: Compound was tested for percent median survival time of drug-treated mice over that of untreated control mice at dose of 400 mg/kg; procedure, shortened: as §1

| SMILES | ID50 (L1210 [1]) [M l-1] | LAD (L5178Y) [M l-1] | LD50 (L1210 [2]) [mg/kg] | also measured |
| --- | --- | --- | --- | --- |
| CN(C)P1(N(C)C)=N[P@](N(C)C)(N2CC2)=NP(N(C)C)(N(C)C)=N[P@](N(C)C)(N2CC2)=N1 | 5.5e-06 | 4e-06 | – | – |
| O=S1(N2CC2)=NP(N2CC2)(N2CC2)=NP(N2CC2)(N2CC2)=N1 (configuration not stated) | 1.06e-05 | – | 250 | T/C (Mus musculus [3]): 188%; T/C (Mus musculus [4]): 163% |
| C1CN1P1(N2CC2)=NP(N2CC2)(N2CC2)=NP(N2CC2)(N2CC2)=N1 | 2e-06 | – | 50 | T/C (Mus musculus [5]): 200%; T/C (Mus musculus [6]): 163% |
| C1CN(P2(N3CCOCC3)=N[P@](N3CCOCC3)(N3CC3)=N[P@@](N3CCOCC3)(N3CC3)=N2)CCO1 | 2.47e-05 | 3e-05 | 800 | T/C (Mus musculus [7]): 163%; T/C (Mus musculus [8]): 163% |
| CN(C)P1(N(C)C)=NP(N(C)C)(N(C)C)=NP(N(C)C)(N2CC2)=NP(N(C)C)(N(C)C)=N1 (configuration not stated) | 1.21e-05 | 6.4e-05 | – | – |
| C1CCN(P2(N3CCCC3)=NP(N3CC3)(N3CC3)=NP(N3CC3)(N3CC3)=N2)C1 | 2.7e-06 | – | 220 | T/C (Mus musculus [9]): 178%; T/C (Mus musculus [4]): 211% |
| C1CN(P2(N3CCOCC3)=NP(N3CCOCC3)(N3CCOCC3)=NP(N3CC3)(N3CC3)=N2)CCO1 | 0.00013 | 0.00012 | – | – |
| CNP1(NC)=NP(NC)(NC)=NP(N2CC2)(N2CC2)=NP(NC)(NC)=N1 | 6.5e-06 | 1.8e-05 | – | – |
| C1CN(P2(N3CCOCC3)=NP(N3CCOCC3)(N3CCOCC3)=NP(N3CCOCC3)(N3CC3)=N2)CCO1 (configuration not stated) | >0.00025 | >0.0003 | – | – |
| C1CCN(P2(N3CCCCC3)=NP(N3CC3)(N3CC3)=NP(N3CC3)(N3CC3)=N2)CC1 | 3.6e-06 | – | 250 | T/C (Mus musculus [4]): 156% |
| C1CN(P2(N3CCOCC3)=N[P@](N3CCOCC3)(N3CC3)=N[P@](N3CCOCC3)(N3CC3)=N2)CCO1 | 3.35e-05 | 6e-05 | – | – |
| CNP1(NC)=N[P@](NC)(N2CC2)=NP(NC)(NC)=N[P@@](NC)(N2CC2)=N1 | 4.6e-06 | 5e-07 | 200 | T/C (Mus musculus [10]): 311%; T/C (Mus musculus [11]): 244%; T/C (Mus musculus [12]): 289%; T/C (Mus musculus [13]): 333% |
| CNP1(NC)=N[P@@](NC)(N2CC2)=NP(NC)(NC)=N[P@@](NC)(N2CC2)=N1 | 4.6e-06 | 5e-07 | 200 | T/C (Mus musculus [4]): 213%; T/C (Mus musculus [14]): 200% |
| CNP1(NC)=N[P@](NC)(N2CC2)=N[P@](NC)(N2CC2)=N1 | 5e-06 | 1e-06 | 70 | T/C (Mus musculus [15]): 175%; T/C (Mus musculus [6]): 250%; T/C (Mus musculus [16]): 275% |
| CN(C)P1(N(C)C)=N[P@](N(C)C)(N2CC2)=NP(N(C)C)(N(C)C)=N[P@@](N(C)C)(N2CC2)=N1 | 7.5e-06 | 1e-06 | 150 | T/C (Mus musculus [9]): <100%; T/C (Mus musculus [17]): 125% |
| CN(C)P1(N(C)C)=NP(N(C)C)(N(C)C)=NP(N2CC2)(N2CC2)=N1 | 1.95e-05 | 2e-05 | – | – |
| CNP1(N2CC2)=NP(N2CC2)(N2CC2)=NP(N2CC2)(N2CC2)=N1 (configuration not stated) | 1.2e-06 | – | 45 | T/C (Mus musculus [18]): 188%; T/C (Mus musculus [6]): 188% |
| CNP1(NC)=NP(NC)(NC)=N[P@@](NC)(N2CC2)=N[P@](NC)(N2CC2)=N1 | 1.8e-06 | 2e-06 | 100 | T/C (Mus musculus [15]): 263%; T/C (Mus musculus [6]): 238%; T/C (Mus musculus [11]): 213%; T/C (Mus musculus [16]): 275% |
| CN(C)P1(N(C)C)=NP(N(C)C)(N(C)C)=NP(N2CC2)(N2CC2)=NP(N(C)C)(N(C)C)=N1 | 1.19e-05 | 2e-06 | – | – |

| SMILES | ID50 (L1210 [1]) [M l-1] | LAD (L5178Y) [M l-1] | LD50 (L1210 [2]) [mg/kg] | also measured |
| --- | --- | --- | --- | --- |
| CNP1(NC)=NP(NC)(NC)=NP(NC)(N2CC2)=NP(NC)(NC)=N1 (configuration not stated) | 5.69e-05 | 0.00015 | – | – |
| CN(C)P1(N(C)C)=NP(N(C)C)(N(C)C)=N[P@@](N(C)C)(N2CC2)=N[P@](N(C)C)(N2CC2)=N1 | 6.6e-06 | 2e-06 | – | – |
| C1CCN([P@@]2(N3CC3)=NP(N3CC3)(N3CC3)=N[P@@](N3CCCCC3)(N3CC3)=N2)CC1 | 2.1e-06 | – | 140 | T/C (Mus musculus [19]): 167%; T/C (Mus musculus [20]): 189% |
| C1CN([P@@]2(N3CC3)=NP(N3CC3)(N3CC3)=N[P@@](N3CCOCC3)(N3CC3)=N2)CCO1 | 4.7e-06 | – | 250 | T/C (Mus musculus [9]): 213%; T/C (Mus musculus [4]): 200% |
| C1CCN(P2(N3CCCC3)=NP(N3CCCC3)(N3CCCC3)=NP(N3CC3)(N3CC3)=N2)C1 | 1.86e-05 | 4e-06 | – | – |
| CN(C)P1(N(C)C)=N[P@@](N(C)C)(N2CC2)=N[P@](N(C)C)(N2CC2)=N1 | 2.9e-06 | 5e-07 | – | – |
| C1CN(P2(N3CCOCC3)=NP(N3CC3)(N3CC3)=NP(N3CC3)(N3CC3)=N2)CCO1 | 5.8e-06 | – | 400 | T/C (Mus musculus [21]): 175%; T/C (Mus musculus [22]): 200% |
| C1CCN(P2(N3CCCC3)=N[P@](N3CCCC3)(N3CC3)=N[P@](N3CCCC3)(N3CC3)=N2)C1 | 6.7e-06 | 1e-06 | – | – |
| CN(C)P1(N(C)C)=N[P@](N(C)C)(N2CC2)=N[P@](N(C)C)(N2CC2)=N1 | 7.3e-06 | 5e-07 | – | – |
| CNP1(NC)=N[P@@](NC)(N2CC2)=N[P@](NC)(N2CC2)=N1 | 3.3e-06 | 1e-06 | 50 | T/C (Mus musculus [23]): 200%; T/C (Mus musculus [6]): 222%; T/C (Mus musculus [24]): 289% |
| CCOC(=O)CNP1(NCC(=O)OCC)=NP(N2CC2)(N2CC2)=NP(N2CC2)(N2CC2)=N1 | 7.2e-06 | – | 170 | T/C (Mus musculus [17]): 125%; T/C (Mus musculus [14]): <100% |
| C1CCN(P2(N3CCCC3)=NP(N3CCCC3)(N3CCCC3)=NP(N3CCCC3)(N3CC3)=N2)C1 (configuration not stated) | 4.43e-05 | 1.2e-05 | – | – |
| CN(C)P1(N(C)C)=NP(N(C)C)(N(C)C)=NP(N(C)C)(N2CC2)=N1 (configuration not stated) | >0.00025 | >0.0003 | – | – |
| C1CCN(P2(N3CC3)=NP(N3CC3)(N3CC3)=NP(N3CC3)(N3CC3)=N2)CC1 (configuration not stated) | 1.5e-06 | – | 80 | T/C (Mus musculus [16]): 175%; T/C (Mus musculus [12]): 213% |
| C1CCN(P2(N3CCCC3)=N[P@@](N3CCCC3)(N3CC3)=N[P@](N3CCCC3)(N3CC3)=N2)C1 | 4.8e-06 | 1e-06 | – | – |
| CN[P@@]1(N)=NP(N2CC2)(N2CC2)=N[P@](N)(NC)=N1 | 5.05e-05 | 8e-06 | – | – |
| CNP1(NC)=NP(NC)(NC)=NP(NC)(N2CC2)=N1 (configuration not stated) | >0.00025 | 0.0002 | 800 | T/C (Mus musculus [7]): 225%; T/C (Mus musculus [8]): 175% |
| CNP1(NC)=NP(NC)(NC)=NP(N2CC2)(N2CC2)=N1 | 2.78e-05 | 8e-06 | 600 | T/C (Mus musculus [25]): 188%; T/C (Mus musculus [26]): 163%; T/C (Mus musculus [8]): 150% |
